Calls of active or inactive are those of the source. No cut-off for these calls is given here.
Columns and labels:
[1] = molecular target: T1, Glycogen phosphorylase, muscle form (Oryctolagus cuniculus) (UniProt P00489); assay: Inhibition of rabbit muscle glycogen phosphorylase-b at 625 uM assessed as release of inorganic phosphate using glucose-1-phosphate as substrate in presence of AMP and glycogen by spectrophotometric method
T1 sequence (whole entry): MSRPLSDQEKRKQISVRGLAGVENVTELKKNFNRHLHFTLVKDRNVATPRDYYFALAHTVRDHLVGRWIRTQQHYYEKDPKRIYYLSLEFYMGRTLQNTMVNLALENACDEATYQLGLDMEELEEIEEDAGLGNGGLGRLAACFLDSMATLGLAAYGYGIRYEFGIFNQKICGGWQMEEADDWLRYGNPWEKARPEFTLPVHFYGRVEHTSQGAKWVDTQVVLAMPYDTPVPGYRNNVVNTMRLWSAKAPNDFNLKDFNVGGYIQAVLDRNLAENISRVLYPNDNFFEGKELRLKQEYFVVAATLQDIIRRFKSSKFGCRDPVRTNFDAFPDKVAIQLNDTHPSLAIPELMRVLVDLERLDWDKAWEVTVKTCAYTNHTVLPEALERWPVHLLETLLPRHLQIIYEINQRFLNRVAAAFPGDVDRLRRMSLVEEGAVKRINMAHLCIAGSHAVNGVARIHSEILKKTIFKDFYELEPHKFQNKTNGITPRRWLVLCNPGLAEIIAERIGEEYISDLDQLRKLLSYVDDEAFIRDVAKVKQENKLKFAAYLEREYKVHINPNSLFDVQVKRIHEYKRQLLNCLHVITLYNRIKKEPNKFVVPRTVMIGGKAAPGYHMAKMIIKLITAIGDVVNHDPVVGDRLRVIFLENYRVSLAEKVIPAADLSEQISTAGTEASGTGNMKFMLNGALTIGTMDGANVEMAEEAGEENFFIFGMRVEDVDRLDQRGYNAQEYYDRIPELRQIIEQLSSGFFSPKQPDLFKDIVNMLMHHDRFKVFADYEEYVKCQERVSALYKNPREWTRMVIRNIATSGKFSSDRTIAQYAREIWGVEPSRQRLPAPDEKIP

[2] = molecular target: T2, Glycogen phosphorylase, muscle form (Oryctolagus cuniculus, UniProt P00489); assay: Inhibition of rabbit muscle glycogen phosphorylase-b assessed as release of inorganic phosphate using glucose-1-phosphate as substrate in presence of AMP and glycogen by spectrophotometric method
T2 sequence (P00489 whole entry): T1 sequence (whole entry)
Summary of the method: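 GPb was purified from rabbit skeletal muscle and used at 3 μg/mL at 30 °C, synthesis direction. Medium was 30 mM imidazole/HCl pH 6.8, 60 mM KCl, 0.6 mM EDTA, 0.6 mM DTT, 0.2% w/v glycogen and 1 mM AMP, with Glc-1-P and inhibitor varied. Initial rates came from pseudo-first-order constants of spectrophotometric phosphate release at five time points, fitted by non-linear regression.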

[3] = molecular target: T2, Glycogen phosphorylase, muscle form; assay: Inhibition of rabbit muscle glycogen phosphorylase-a assessed as release of inorganic phosphate using glucose-1-phosphate as substrate in presence of glycogen by spectrophotometric method
Summary of the method: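 Rabbit muscle GPa was made by phosphorylating purified rabbit skeletal muscle GPb and used at 3 μg/mL, without AMP. Buffer was 30 mM imidazole/HCl pH 6.8 with 60 mM KCl, 0.6 mM EDTA, 0.6 mM DTT and 0.2% w/v glycogen, with varied Glc-1-P and inhibitor, at 30 °C. Phosphate release was measured spectrophotometrically at five intervals, and data were fitted non-linearly.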

[4] = molecular target: T3, Glycogen phosphorylase, liver form (Homo sapiens, UniProt P06737); assay: Inhibition of human liver glycogen phosphorylase-a assessed as release of inorganic phosphate using glucose-1-phosphate as substrate in presence of glycogen by spectrophotometric method
T3 sequence (P06737 whole entry): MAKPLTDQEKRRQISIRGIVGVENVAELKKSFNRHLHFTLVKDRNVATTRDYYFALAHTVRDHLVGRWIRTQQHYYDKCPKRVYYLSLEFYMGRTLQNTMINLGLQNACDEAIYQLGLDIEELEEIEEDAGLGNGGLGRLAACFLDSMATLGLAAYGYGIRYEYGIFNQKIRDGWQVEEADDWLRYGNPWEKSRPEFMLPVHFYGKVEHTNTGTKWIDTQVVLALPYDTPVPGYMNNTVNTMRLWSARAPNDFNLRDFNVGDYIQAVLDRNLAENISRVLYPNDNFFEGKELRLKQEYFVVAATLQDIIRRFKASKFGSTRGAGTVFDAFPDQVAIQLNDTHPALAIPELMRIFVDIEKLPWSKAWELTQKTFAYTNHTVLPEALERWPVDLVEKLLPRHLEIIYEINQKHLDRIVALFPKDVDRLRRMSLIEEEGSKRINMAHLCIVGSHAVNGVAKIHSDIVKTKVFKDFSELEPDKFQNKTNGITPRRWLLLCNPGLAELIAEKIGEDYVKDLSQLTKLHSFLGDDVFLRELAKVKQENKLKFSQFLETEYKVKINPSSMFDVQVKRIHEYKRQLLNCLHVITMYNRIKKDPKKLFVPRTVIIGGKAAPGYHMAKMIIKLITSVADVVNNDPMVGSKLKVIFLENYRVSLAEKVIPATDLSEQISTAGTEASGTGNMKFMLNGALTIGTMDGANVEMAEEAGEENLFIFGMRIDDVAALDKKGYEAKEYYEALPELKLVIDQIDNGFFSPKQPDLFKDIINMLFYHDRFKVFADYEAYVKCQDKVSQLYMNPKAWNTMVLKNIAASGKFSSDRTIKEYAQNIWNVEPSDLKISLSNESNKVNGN
Summary of the method: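 Human liver GPa (1 μg/mL) assayed at 30 °C toward glycogen synthesis in 30 mM imidazole/HCl pH 6.8 with 60 mM KCl, 0.6 mM EDTA, 0.6 mM DTT, 0.2% w/v glycogen, no AMP, and varied Glc-1-P and inhibitor. Orthophosphate release was read spectrophotometrically at five time points; kinetic parameters were fitted by non-linear regression.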

[5] = Inhibition of glycogen phosphorylase (unknown origin); design: species or system Homo sapiens

SMILES	inhibition [1]	Ki [2] [µM]	Ki [3] [µM]	Ki [4] [µM]	Ki [5] [µM]
CN(C)/C=N/S(=O)(=O)c1ccc(-c2n[nH]c([C@@H]3O[C@H](CO)[C@@H](O)[C@H](O)[C@H]3O)n2)cc1	inactive				
NS(=O)(=O)c1ccc(-c2n[nH]c([C@@H]3O[C@H](CO)[C@@H](O)[C@H](O)[C@H]3O)n2)cc1		98.2			
OC[C@H]1O[C@@H](c2nc(-c3ccc4ccc5cccc6ccc3c4c56)n[nH]2)[C@H](O)[C@@H](O)[C@@H]1O		> 1500			
OC[C@H]1O[C@@H](c2nc(-c3cccc(-c4ccccc4)c3)n[nH]2)[C@H](O)[C@@H](O)[C@@H]1O		68.2			
OC[C@H]1O[C@@H](c2nc(-c3ccc4cc5ccccc5cc4c3)n[nH]2)[C@H](O)[C@@H](O)[C@@H]1O		20			

The remaining compounds from weak to strong by Ki [2], led by results:

inhibition [1]	Ki [2] [µM]	Ki [3] [µM]	Ki [4] [µM]	Ki [5] [µM]	SMILES
	11.5	3.38	8.91		OC[C@H]1O[C@@H](c2nc(-c3cccc4ccccc34)n[nH]2)[C@H](O)[C@@H](O)[C@@H]1O
	5.05	0.78	3.88		O=C(O)c1ccc2cc(-c3n[nH]c([C@@H]4O[C@H](CO)[C@@H](O)[C@H](O)[C@H]4O)n3)ccc2c1
	4.42	0.98	2.67		O=C(O)c1ccc(-c2ccc(-c3n[nH]c([C@@H]4O[C@H](CO)[C@@H](O)[C@H](O)[C@H]4O)n3)cc2)cc1
	2.38	2.09	2.23		OC[C@H]1O[C@@H](c2nc(-c3ccc(-c4ccccc4)cc3)n[nH]2)[C@H](O)[C@@H](O)[C@@H]1O
	1.19	0.84	2.02		OC[C@H]1O[C@@H](c2nc(-c3ccc4c(c3)Cc3ccccc3-4)n[nH]2)[C@H](O)[C@@H](O)[C@@H]1O
